Experiments:
[1] = biological target: Excitatory amino acid transporter 1 (Homo sapiens, UniProt P43003); assay: Inhibition of human EAAT1 expressed in HEK293 cells assessed as inhibition of 3[H]-D-Aspartate uptake after 6 mins by scintillation counting method
In short: (§1)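 HEK293 cell lines expressing EAAT1, EAAT2 or EAAT3 were cultured and assayed for [³H]-D-aspartate uptake, following an earlier published protocol. Inhibition is reported as IC50 in μM, with pIC50 ± SEM.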

[2] = biological target: T1, Excitatory amino acid transporter 3 (Homo sapiens, UniProt P43005); assay: Inhibition of human EAAT3 expressed in HEK293 cells assessed as inhibition of 3[H]-D-Aspartate uptake after 6 mins by scintillation counting method; in short: as §1
T1 sequence (P43005 whole entry): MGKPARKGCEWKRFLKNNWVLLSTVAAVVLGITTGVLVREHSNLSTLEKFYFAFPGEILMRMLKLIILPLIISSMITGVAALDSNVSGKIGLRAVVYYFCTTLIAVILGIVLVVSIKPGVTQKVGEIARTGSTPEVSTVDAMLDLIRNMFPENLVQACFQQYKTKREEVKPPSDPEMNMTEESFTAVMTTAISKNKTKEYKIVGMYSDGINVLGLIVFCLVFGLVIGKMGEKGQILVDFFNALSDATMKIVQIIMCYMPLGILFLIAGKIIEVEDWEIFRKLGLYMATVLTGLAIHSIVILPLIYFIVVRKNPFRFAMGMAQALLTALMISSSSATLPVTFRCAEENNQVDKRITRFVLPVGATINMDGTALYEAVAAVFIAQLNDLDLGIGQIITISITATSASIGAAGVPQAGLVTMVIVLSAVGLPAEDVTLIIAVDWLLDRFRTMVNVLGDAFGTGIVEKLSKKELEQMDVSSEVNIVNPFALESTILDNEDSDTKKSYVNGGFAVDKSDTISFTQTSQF

[3] = biological target: Excitatory amino acid transporter 2 (Homo sapiens, UniProt P43004); assay: Inhibition of human EAAT2 expressed in HEK293 cells assessed as inhibition of 3[H]-D-Aspartate uptake after 6 mins by scintillation counting method; in short: as §1
Excitatory amino acid transporter 2, sequence (P43004 whole entry): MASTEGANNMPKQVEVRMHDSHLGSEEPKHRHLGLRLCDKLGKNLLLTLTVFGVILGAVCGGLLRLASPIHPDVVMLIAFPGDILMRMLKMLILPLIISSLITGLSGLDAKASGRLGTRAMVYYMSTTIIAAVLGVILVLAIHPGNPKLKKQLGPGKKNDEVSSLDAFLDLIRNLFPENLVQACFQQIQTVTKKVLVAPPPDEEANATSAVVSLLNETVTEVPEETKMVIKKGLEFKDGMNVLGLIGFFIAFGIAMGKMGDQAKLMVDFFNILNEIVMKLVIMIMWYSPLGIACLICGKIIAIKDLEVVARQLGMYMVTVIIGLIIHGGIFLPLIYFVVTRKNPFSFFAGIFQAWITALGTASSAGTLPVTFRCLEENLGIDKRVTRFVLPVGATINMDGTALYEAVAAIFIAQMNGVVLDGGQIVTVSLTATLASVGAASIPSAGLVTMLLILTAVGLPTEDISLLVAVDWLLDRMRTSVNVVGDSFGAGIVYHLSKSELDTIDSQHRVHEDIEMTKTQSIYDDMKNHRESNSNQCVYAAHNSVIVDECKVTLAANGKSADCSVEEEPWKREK

Excitatory amino acid transporter 1, sequence (P43003 whole entry): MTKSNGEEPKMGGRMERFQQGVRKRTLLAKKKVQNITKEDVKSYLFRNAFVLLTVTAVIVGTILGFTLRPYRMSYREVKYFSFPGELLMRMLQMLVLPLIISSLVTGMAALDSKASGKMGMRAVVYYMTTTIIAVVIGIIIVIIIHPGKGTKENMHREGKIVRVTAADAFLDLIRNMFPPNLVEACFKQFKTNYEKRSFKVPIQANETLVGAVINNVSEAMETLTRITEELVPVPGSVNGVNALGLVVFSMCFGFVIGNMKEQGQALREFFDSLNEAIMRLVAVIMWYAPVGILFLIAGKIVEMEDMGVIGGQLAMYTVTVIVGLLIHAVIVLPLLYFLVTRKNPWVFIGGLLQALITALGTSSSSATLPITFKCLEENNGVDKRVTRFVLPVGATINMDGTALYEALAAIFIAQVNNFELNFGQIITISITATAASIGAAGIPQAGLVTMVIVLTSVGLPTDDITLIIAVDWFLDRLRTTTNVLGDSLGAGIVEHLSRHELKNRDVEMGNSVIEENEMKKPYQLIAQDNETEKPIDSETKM

| IC50 [1] | IC50 [2] | IC50 [3] | Structure (SMILES) |
| --- | --- | --- | --- |
| > 300 µM | – | – | CC1(C)C2=C(CC(c3ccccc3)CC2=O)OC(=N)C1C#N (configuration not stated) |
| > 100 µM | > 100 µM | > 100 µM | N#CC1C(=N)OC2=C(C(=O)CN(C(=O)c3ccccc3)C2)C1c1ccccc1 (configuration not stated) |
| > 100 µM | > 100 µM | > 100 µM | N#CC1C(=N)OC2=C(C(=O)CN(c3ccccc3)C2)C1c1ccccc1 (configuration not stated) |
